According to ChEMBL document CHEMBL4257452, “A mini-library system to investigate non-essential residues of lipid-phosphatidylserine (PS) binding peptide-peptoid hybrid PPS1” (Medchemcomm, 2017):
The source made the active and inactive calls. The rule behind the calls is not given here. Starred links: 1 amine or outer side, 2 acyl side, 3 side chain; linkers in the order of their positions; H or OH if unused. Positions of bridges follow the written chain, without caps; N, C: chain ends. Non-standard residues stand in square brackets, D forms with d. Residues, ends and D or L forms follow the SMILES beside them. Chains are numbered I, II in the order given. N(3,4-(MeO)2phenethyl)Gly = COc1ccc(CCNCC(=O)O)cc1OC; Gly(N-piperonyl) = O=C(O)CNCc1ccc2c(c1)OCO2; N(4-MeOBn)Gly = COc1ccc(CNCC(=O)O)cc1; N(CH2CH2NHAc)Gly = CC(=O)NCCNCC(=O)O; X3 = CC(c1ccccc1)N(CC(=O)[*:2])[*:1]; N(4-MeBn)Gly = Cc1ccc(CNCC(=O)O)cc1; N(isopentyl)Gly = CC(C)CCNCC(=O)O; NFurfurylGly = O=C(O)CNCc1ccco1; X7 = O=C(CN(c1nccs1)[*:1])[*:2]; X6 = CCC(C)N(CC(=O)[*:2])[*:1]; NAllylGly = C=CCNCC(=O)O; NcPrGly = O=C(O)CNC1CC1; Nme = COCCNCC(=O)O; Sar = CNCC(=O)O

What follows are compounds tested on HCC4017 (assay: Cytotoxicity against human HCC4017 cells assessed as reduction in cell viability at 20 uM after 24 hrs by MTS assay).
Assay type: functional, cell-based
How it was run: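 HCC4017 cells (RPMI, 5% FBS) and HBEC-3KT normal lung cells (KSFM with recombinant human EGF and bovine pituitary extract) were plated at 10 000 cells/well in triplicate and left to adhere overnight. They were exposed to 1 or 20 μM compound for 24 h. MTS reagent was then added for 2 h and absorbance read at 490 nm. Viability is % of untreated control wells.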

Q: With COc1ccc(CN(CC(=O)N(CCc2ccc(OC)c(OC)c2)CC(=O)NC(CCCCN)C(=O)NC(CCCCN)C(=O)NC(CCSC)C(=O)NCCCCC(NC(=O)C(CCSC)NC(=O)C(CCCCN)NC(=O)C(CCCCN)NC(=O)CN(CCc2ccc(OC)c(OC)c2)C(=O)CN(Cc2ccc(OC)cc2)C(=O)CN(C(=O)CN(Cc2ccc3c(c2)OCO3)C(=O)CNC(C)c2ccccc2)C(C)c2ccccc2)C(N)=O)C(=O)CN(C(=O)CN(Cc2ccc3c(c2)OCO3)C(=O)CNC(C)c2ccccc2)C(C)c2ccccc2)cc1 (stereo not drawn) (I: H-[X3][Gly(N-piperonyl)][X3][N(4-MeOBn)Gly][N(3,4-(MeO)2phenethyl)Gly]KKMK-NH2 / II: H-[X3][Gly(N-piperonyl)][X3][N(4-MeOBn)Gly][N(3,4-(MeO)2phenethyl)Gly]KKM; amide I:9-II:C; configuration not given here) as the compound, how does the Activity read?
A: Active

Q: For COc1ccc(CN(CC(=O)N(CC(=O)NC(CCCCN)C(=O)NC(CCCCN)C(=O)NC(CCSC)C(=O)NCCCCC(NC(=O)C(CCSC)NC(=O)C(CCCCN)NC(=O)C(CCCCN)NC(=O)CN(Cc2ccc(C)cc2)C(=O)CN(Cc2ccc(OC)cc2)C(=O)CN(C(=O)CN(Cc2ccc3c(c2)OCO3)C(=O)CNC(C)c2ccccc2)C(C)c2ccccc2)C(N)=O)Cc2ccc(C)cc2)C(=O)CN(C(=O)CN(Cc2ccc3c(c2)OCO3)C(=O)CNC(C)c2ccccc2)C(C)c2ccccc2)cc1 (stereo not drawn) (I: H-[X3][Gly(N-piperonyl)][X3][N(4-MeOBn)Gly][N(4-MeBn)Gly]KKMK-NH2 / II: H-[X3][Gly(N-piperonyl)][X3][N(4-MeOBn)Gly][N(4-MeBn)Gly]KKM; amide I:9-II:C; configuration not given here), which Activity is on record?
A: Active

Q: With COc1ccc(CN(CC(=O)NC(CCCCN)C(=O)NC(CCCCN)C(=O)NC(CCSC)C(=O)NCCCCC(NC(=O)C(CCSC)NC(=O)C(CCCCN)NC(=O)C(CCCCN)NC(=O)CN(Cc2ccc(OC)cc2)C(=O)CN(Cc2ccc(OC)cc2)C(=O)CN(C(=O)CN(Cc2ccc3c(c2)OCO3)C(=O)CNC(C)c2ccccc2)C(C)c2ccccc2)C(N)=O)C(=O)CN(Cc2ccc(OC)cc2)C(=O)CN(C(=O)CN(Cc2ccc3c(c2)OCO3)C(=O)CNC(C)c2ccccc2)C(C)c2ccccc2)cc1 (stereo not drawn) (I: H-[X3][Gly(N-piperonyl)][X3][N(4-MeOBn)Gly][N(4-MeOBn)Gly]KKMK-NH2 / II: H-[X3][Gly(N-piperonyl)][X3][N(4-MeOBn)Gly][N(4-MeOBn)Gly]KKM; amide I:9-II:C; configuration not given here) as the compound, how does the Activity read?
A: Active

Q: For COc1ccc(CN(CC(=O)N(CCNC(C)=O)CC(=O)NC(CCCCN)C(=O)NC(CCCCN)C(=O)NC(CCSC)C(=O)NCCCCC(NC(=O)C(CCSC)NC(=O)C(CCCCN)NC(=O)C(CCCCN)NC(=O)CN(CCNC(C)=O)C(=O)CN(Cc2ccc(OC)cc2)C(=O)CN(C(=O)CN(Cc2ccc3c(c2)OCO3)C(=O)CNC(C)c2ccccc2)C(C)c2ccccc2)C(N)=O)C(=O)CN(C(=O)CN(Cc2ccc3c(c2)OCO3)C(=O)CNC(C)c2ccccc2)C(C)c2ccccc2)cc1 (stereo not drawn) (I: H-[X3][Gly(N-piperonyl)][X3][N(4-MeOBn)Gly][N(CH2CH2NHAc)Gly]KKMK-NH2 / II: H-[X3][Gly(N-piperonyl)][X3][N(4-MeOBn)Gly][N(CH2CH2NHAc)Gly]KKM; amide I:9-II:C; configuration not given here), which Activity is on record?
A: Active

Q: How did the Activity turn out when COc1ccc(CN(CC(=O)N(CCC(C)C)CC(=O)NC(CCCCN)C(=O)NC(CCCCN)C(=O)NC(CCSC)C(=O)NCCCCC(NC(=O)C(CCSC)NC(=O)C(CCCCN)NC(=O)C(CCCCN)NC(=O)CN(CCC(C)C)C(=O)CN(Cc2ccc(OC)cc2)C(=O)CN(C(=O)CN(Cc2ccc3c(c2)OCO3)C(=O)CNC(C)c2ccccc2)C(C)c2ccccc2)C(N)=O)C(=O)CN(C(=O)CN(Cc2ccc3c(c2)OCO3)C(=O)CNC(C)c2ccccc2)C(C)c2ccccc2)cc1 (stereo not drawn) (I: H-[X3][Gly(N-piperonyl)][X3][N(4-MeOBn)Gly][N(isopentyl)Gly]KKMK-NH2 / II: H-[X3][Gly(N-piperonyl)][X3][N(4-MeOBn)Gly][N(isopentyl)Gly]KKM; amide I:9-II:C; configuration not given here) was run?
A: Active

Q: Which Activity does the source give for C=CCN(CC(=O)NC(CCCCN)C(=O)NC(CCCCN)C(=O)NC(CCSC)C(=O)NCCCCC(NC(=O)C(CCSC)NC(=O)C(CCCCN)NC(=O)C(CCCCN)NC(=O)CN(CC=C)C(=O)CN(Cc1ccc(OC)cc1)C(=O)CN(C(=O)CN(Cc1ccc2c(c1)OCO2)C(=O)CNC(C)c1ccccc1)C(C)c1ccccc1)C(N)=O)C(=O)CN(Cc1ccc(OC)cc1)C(=O)CN(C(=O)CN(Cc1ccc2c(c1)OCO2)C(=O)CNC(C)c1ccccc1)C(C)c1ccccc1 (stereo not drawn) (I: H-[X3][Gly(N-piperonyl)][X3][N(4-MeOBn)Gly][NAllylGly]KKMK-NH2 / II: H-[X3][Gly(N-piperonyl)][X3][N(4-MeOBn)Gly][NAllylGly]KKM; amide I:9-II:C; configuration not given here) here?
A: Active

Q: How did the Activity turn out when COc1ccc(CN(CC(=O)N(CC(=O)NC(CCCCN)C(=O)NC(CCCCN)C(=O)NC(CCSC)C(=O)NCCCCC(NC(=O)C(CCSC)NC(=O)C(CCCCN)NC(=O)C(CCCCN)NC(=O)CN(Cc2ccco2)C(=O)CN(Cc2ccc(OC)cc2)C(=O)CN(C(=O)CN(Cc2ccc3c(c2)OCO3)C(=O)CNC(C)c2ccccc2)C(C)c2ccccc2)C(N)=O)Cc2ccco2)C(=O)CN(C(=O)CN(Cc2ccc3c(c2)OCO3)C(=O)CNC(C)c2ccccc2)C(C)c2ccccc2)cc1 (stereo not drawn) (I: H-[X3][Gly(N-piperonyl)][X3][N(4-MeOBn)Gly][NFurfurylGly]KKMK-NH2 / II: H-[X3][Gly(N-piperonyl)][X3][N(4-MeOBn)Gly][NFurfurylGly]KKM; amide I:9-II:C; configuration not given here) was run?
A: Active

Q: With COc1ccc(CN(CC(=O)N(CC(=O)NC(CCCCN)C(=O)NC(CCCCN)C(=O)NC(CCSC)C(=O)NCCCCC(NC(=O)C(CCSC)NC(=O)C(CCCCN)NC(=O)C(CCCCN)NC(=O)CN(C(=O)CN(Cc2ccc(OC)cc2)C(=O)CN(C(=O)CN(Cc2ccc3c(c2)OCO3)C(=O)CNC(C)c2ccccc2)C(C)c2ccccc2)C2CC2)C(N)=O)C2CC2)C(=O)CN(C(=O)CN(Cc2ccc3c(c2)OCO3)C(=O)CNC(C)c2ccccc2)C(C)c2ccccc2)cc1 (stereo not drawn) (I: H-[X3][Gly(N-piperonyl)][X3][N(4-MeOBn)Gly][NcPrGly]KKMK-NH2 / II: H-[X3][Gly(N-piperonyl)][X3][N(4-MeOBn)Gly][NcPrGly]KKM; amide I:9-II:C; configuration not given here) as the compound, how does the Activity read?
A: Active

Q: For COCCN(CC(=O)NC(CCCCN)C(=O)NC(CCCCN)C(=O)NC(CCSC)C(=O)NCCCCC(NC(=O)C(CCSC)NC(=O)C(CCCCN)NC(=O)C(CCCCN)NC(=O)CN(CCOC)C(=O)CN(Cc1ccc(OC)cc1)C(=O)CN(C(=O)CN(Cc1ccc2c(c1)OCO2)C(=O)CNC(C)c1ccccc1)C(C)c1ccccc1)C(N)=O)C(=O)CN(Cc1ccc(OC)cc1)C(=O)CN(C(=O)CN(Cc1ccc2c(c1)OCO2)C(=O)CNC(C)c1ccccc1)C(C)c1ccccc1 (stereo not drawn) (I: H-[X3][Gly(N-piperonyl)][X3][N(4-MeOBn)Gly][Nme]KKMK-NH2 / II: H-[X3][Gly(N-piperonyl)][X3][N(4-MeOBn)Gly][Nme]KKM; amide I:9-II:C; configuration not given here), which Activity is on record?
A: Active

Q: How did the Activity turn out when COc1ccc(CN(CC(=O)N(C)CC(=O)NC(CCCCN)C(=O)NC(CCCCN)C(=O)NC(CCSC)C(=O)NCCCCC(NC(=O)C(CCSC)NC(=O)C(CCCCN)NC(=O)C(CCCCN)NC(=O)CN(C)C(=O)CN(Cc2ccc(OC)cc2)C(=O)CN(C(=O)CN(Cc2ccc3c(c2)OCO3)C(=O)CNC(C)c2ccccc2)C(C)c2ccccc2)C(N)=O)C(=O)CN(C(=O)CN(Cc2ccc3c(c2)OCO3)C(=O)CNC(C)c2ccccc2)C(C)c2ccccc2)cc1 (stereo not drawn) (I: H-[X3][Gly(N-piperonyl)][X3][N(4-MeOBn)Gly][Sar]KKMK-NH2 / II: H-[X3][Gly(N-piperonyl)][X3][N(4-MeOBn)Gly][Sar]KKM; amide I:9-II:C; configuration not given here) was run?
A: Active

Q: How did the Activity turn out when COc1ccc(CN(CC(=O)N(CC(=O)NC(CCCCN)C(=O)NC(CCCCN)C(=O)NC(CCSC)C(=O)NCCCCC(NC(=O)C(CCSC)NC(=O)C(CCCCN)NC(=O)C(CCCCN)NC(=O)CN(C(=O)CN(Cc2ccc(OC)cc2)C(=O)CN(C(=O)CN(Cc2ccc3c(c2)OCO3)C(=O)CNC(C)c2ccccc2)C(C)c2ccccc2)C(C)c2ccccc2)C(N)=O)C(C)c2ccccc2)C(=O)CN(C(=O)CN(Cc2ccc3c(c2)OCO3)C(=O)CNC(C)c2ccccc2)C(C)c2ccccc2)cc1 (stereo not drawn) (I: H-[X3][Gly(N-piperonyl)][X3][N(4-MeOBn)Gly][X3]KKMK-NH2 / II: H-[X3][Gly(N-piperonyl)][X3][N(4-MeOBn)Gly][X3]KKM; amide I:9-II:C; configuration not given here) was run?
A: Active

Q: How did the Activity turn out when CCC(C)N(CC(=O)NC(CCCCN)C(=O)NC(CCCCN)C(=O)NC(CCSC)C(=O)NCCCCC(NC(=O)C(CCSC)NC(=O)C(CCCCN)NC(=O)C(CCCCN)NC(=O)CN(C(=O)CN(Cc1ccc(OC)cc1)C(=O)CN(C(=O)CN(Cc1ccc2c(c1)OCO2)C(=O)CNC(C)c1ccccc1)C(C)c1ccccc1)C(C)CC)C(N)=O)C(=O)CN(Cc1ccc(OC)cc1)C(=O)CN(C(=O)CN(Cc1ccc2c(c1)OCO2)C(=O)CNC(C)c1ccccc1)C(C)c1ccccc1 (stereo not drawn) (I: H-[X3][Gly(N-piperonyl)][X3][N(4-MeOBn)Gly][X6]KKMK-NH2 / II: H-[X3][Gly(N-piperonyl)][X3][N(4-MeOBn)Gly][X6]KKM; amide I:9-II:C; configuration not given here) was run?
A: Active

Q: COc1ccc(CN(CC(=O)N(CC(=O)NC(CCCCN)C(=O)NC(CCCCN)C(=O)NC(CCSC)C(=O)NCCCCC(NC(=O)C(CCSC)NC(=O)C(CCCCN)NC(=O)C(CCCCN)NC(=O)CN(C(=O)CN(Cc2ccc(OC)cc2)C(=O)CN(C(=O)CN(Cc2ccc3c(c2)OCO3)C(=O)CNC(C)c2ccccc2)C(C)c2ccccc2)c2nccs2)C(N)=O)c2nccs2)C(=O)CN(C(=O)CN(Cc2ccc3c(c2)OCO3)C(=O)CNC(C)c2ccccc2)C(C)c2ccccc2)cc1 (stereo not drawn) (I: H-[X3][Gly(N-piperonyl)][X3][N(4-MeOBn)Gly][X7]KKMK-NH2 / II: H-[X3][Gly(N-piperonyl)][X3][N(4-MeOBn)Gly][X7]KKM; amide I:9-II:C; configuration not given here) was tested. Which Activity did it give?
A: Active
